Measured values reported in ChEMBL document CHEMBL1667863, “Amino-benzosuberone: a novel warhead for selective inhibition of human aminopeptidase-N/CD13” (Bioorg Med Chem, 2011).
Structures can show the parent of a compound that is named as a salt. Active and inactive are the calls of the source. The rule behind the calls is not given here.

Key:
[1] = target: Aminopeptidase N (Homo sapiens, UniProt P15144); experiment: Inhibition of human aminopeptidase N by Dixon plot analysis
[2] = target: T1, Leukotriene A-4 hydrolase (Homo sapiens, UniProt P09960); experiment: Inhibition of aminopeptidase activity of human leukotriene A4 hydrolase by Dixon plot analysis
T1 sequence (P09960 whole entry): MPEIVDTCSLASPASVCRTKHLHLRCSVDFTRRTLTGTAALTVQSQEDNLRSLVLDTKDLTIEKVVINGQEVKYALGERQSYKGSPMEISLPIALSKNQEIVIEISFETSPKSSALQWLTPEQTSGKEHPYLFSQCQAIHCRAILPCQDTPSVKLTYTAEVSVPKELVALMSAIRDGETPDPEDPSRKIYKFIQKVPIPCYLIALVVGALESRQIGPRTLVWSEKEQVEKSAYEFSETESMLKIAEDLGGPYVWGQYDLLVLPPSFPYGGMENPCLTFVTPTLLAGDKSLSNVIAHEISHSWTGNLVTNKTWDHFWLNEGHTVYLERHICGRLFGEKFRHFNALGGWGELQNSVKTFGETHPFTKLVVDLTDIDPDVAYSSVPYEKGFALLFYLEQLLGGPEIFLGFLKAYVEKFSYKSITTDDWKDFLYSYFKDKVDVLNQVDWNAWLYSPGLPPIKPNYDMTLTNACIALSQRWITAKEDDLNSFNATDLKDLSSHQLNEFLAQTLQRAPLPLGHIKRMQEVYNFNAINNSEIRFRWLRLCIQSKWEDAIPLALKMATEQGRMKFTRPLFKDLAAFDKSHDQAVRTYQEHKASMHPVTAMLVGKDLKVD
Method in brief: (§1)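 Compounds tested as racemates; IC50 obtained from Dixon plots, with substrate set at the Km of each enzyme.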

[3] = Inhibition of Aeromonas proteolytica aminopeptidase by Dixon plot analysis; design: species or system Vibrio proteolyticus; method in brief: as §1
[4] = target: T2, Cytosol aminopeptidase (Bos taurus, UniProt P00727); experiment: Inhibition of bovine lens cytosolic leucine aminopeptidase by Dixon plot analysis; design: species or system Lens of camera-type eye; method in brief: as §1
T2 sequence (P00727 whole entry): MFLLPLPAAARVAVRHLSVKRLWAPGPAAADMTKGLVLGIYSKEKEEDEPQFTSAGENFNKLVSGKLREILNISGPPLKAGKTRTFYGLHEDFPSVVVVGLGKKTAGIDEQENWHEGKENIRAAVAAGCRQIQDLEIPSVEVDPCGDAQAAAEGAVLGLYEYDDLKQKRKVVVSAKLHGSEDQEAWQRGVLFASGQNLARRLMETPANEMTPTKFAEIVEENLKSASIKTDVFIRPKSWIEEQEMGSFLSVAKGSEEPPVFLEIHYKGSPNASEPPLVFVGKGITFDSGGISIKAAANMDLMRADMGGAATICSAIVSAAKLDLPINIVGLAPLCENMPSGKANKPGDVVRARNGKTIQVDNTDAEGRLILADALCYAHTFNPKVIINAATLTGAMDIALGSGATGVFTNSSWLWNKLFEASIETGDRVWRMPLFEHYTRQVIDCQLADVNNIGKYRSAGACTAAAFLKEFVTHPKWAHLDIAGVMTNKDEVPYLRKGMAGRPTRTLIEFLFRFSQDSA

[5] = Chemical stability of the compound; format: physicochemical
[6] = target: T3, Aminopeptidase N (Sus scrofa) (UniProt P15145); experiment: Inhibition of porcine kidney aminopeptidase N at 2 uM after 8 hrs
T3 sequence (whole entry): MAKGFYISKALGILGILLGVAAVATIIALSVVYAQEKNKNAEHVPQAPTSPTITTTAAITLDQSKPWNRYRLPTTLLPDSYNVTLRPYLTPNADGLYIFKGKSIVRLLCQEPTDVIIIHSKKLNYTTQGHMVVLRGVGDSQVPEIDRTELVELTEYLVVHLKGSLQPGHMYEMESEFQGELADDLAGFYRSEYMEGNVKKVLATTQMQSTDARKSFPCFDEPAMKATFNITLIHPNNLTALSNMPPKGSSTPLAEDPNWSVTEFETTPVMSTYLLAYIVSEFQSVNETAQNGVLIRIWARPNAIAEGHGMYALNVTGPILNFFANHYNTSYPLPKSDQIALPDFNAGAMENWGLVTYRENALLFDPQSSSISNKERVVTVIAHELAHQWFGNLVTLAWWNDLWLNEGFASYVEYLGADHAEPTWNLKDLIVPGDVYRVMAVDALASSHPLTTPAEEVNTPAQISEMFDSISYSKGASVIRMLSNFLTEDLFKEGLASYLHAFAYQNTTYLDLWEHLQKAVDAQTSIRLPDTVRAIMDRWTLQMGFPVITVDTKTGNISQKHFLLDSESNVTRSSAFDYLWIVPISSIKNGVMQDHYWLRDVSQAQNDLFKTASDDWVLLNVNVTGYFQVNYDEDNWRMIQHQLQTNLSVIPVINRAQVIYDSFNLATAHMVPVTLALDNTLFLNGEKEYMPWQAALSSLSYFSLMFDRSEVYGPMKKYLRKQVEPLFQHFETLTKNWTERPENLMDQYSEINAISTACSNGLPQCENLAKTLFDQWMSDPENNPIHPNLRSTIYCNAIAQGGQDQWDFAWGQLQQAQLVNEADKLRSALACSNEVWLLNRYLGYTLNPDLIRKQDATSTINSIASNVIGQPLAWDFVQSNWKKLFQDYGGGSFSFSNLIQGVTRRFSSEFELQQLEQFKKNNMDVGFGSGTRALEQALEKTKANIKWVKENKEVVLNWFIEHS
Method in brief: (§2)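 Porcine kidney APN (3 milliunits, added to start the reaction) in 20 mM Tris-HCl pH 7.5 at 25 °C; substrate leucine-para-nitroanilide 0.2 mM; para-nitroaniline release followed at 405 nm for up to 10 h; inhibitor at 2 µM; velocities compared with a no-inhibitor control.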

[7] = target: T3, Aminopeptidase N (Sus scrofa); experiment: Inhibition of porcine kidney aminopeptidase N at 2 uM after 1 hr; method in brief: as §2

Chain of Aminopeptidase N (P15144 whole entry): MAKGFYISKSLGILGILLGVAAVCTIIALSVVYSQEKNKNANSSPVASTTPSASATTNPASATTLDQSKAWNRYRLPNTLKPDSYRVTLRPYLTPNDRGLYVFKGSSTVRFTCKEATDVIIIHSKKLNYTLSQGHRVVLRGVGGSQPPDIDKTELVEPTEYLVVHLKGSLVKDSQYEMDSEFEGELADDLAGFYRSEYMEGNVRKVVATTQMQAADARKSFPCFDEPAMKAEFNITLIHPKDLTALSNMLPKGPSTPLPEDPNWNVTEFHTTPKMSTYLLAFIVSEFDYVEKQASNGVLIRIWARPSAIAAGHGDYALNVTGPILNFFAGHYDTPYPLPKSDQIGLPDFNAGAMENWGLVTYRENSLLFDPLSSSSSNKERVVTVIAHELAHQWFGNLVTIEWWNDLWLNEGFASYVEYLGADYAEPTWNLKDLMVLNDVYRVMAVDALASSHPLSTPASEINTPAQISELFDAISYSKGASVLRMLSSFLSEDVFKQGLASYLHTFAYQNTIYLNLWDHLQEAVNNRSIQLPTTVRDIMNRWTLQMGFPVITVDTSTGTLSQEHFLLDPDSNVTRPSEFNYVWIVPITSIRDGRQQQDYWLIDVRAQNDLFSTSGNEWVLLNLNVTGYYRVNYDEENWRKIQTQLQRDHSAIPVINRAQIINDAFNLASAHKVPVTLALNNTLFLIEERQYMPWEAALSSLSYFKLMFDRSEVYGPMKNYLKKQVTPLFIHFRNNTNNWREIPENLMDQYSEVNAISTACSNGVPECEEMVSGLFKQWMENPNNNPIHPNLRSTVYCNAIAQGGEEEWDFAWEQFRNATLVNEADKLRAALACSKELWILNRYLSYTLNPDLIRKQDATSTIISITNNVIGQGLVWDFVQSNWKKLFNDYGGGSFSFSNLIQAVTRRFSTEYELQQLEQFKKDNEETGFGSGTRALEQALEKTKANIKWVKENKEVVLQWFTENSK

| Structure (SMILES) | IC50 [1] [µM] | IC50 [2] [µM] | IC50 [3] [µM] | IC50 [4] [µM] | Ki [1] [µM] | Stability [5] | inhibition [6] | inhibition [7] [%] |
| --- | --- | --- | --- | --- | --- | --- | --- | --- |
| NC1Cc2ccccc2CCC1=O (configuration not stated) | > 1000 | > 1000 | > 1000 | > 1000 | – | – | – | – |
| NC1CCCCCC1=O (configuration not stated) [2-AMINOCYCLOHEPTANONE HYDROCHLORIDE] | 310 | – | 350 | > 100 | – | – | – | – |
| CC(C)C[C@H](NC(=O)[C@@H](O)[C@H](N)Cc1ccccc1)C(=O)O [UBENIMEX] | – | – | 0.0016 | – | – | – | – | – |
| Cl.NC1CCc2ccccc2CC1=O (configuration not stated) | – | > 1000 | 900 | > 1000 | 1 | Stable | 60% | – |
| NC1C(=O)Cc2ccccc21 (configuration not stated) | – | > 1000 | 150 | > 1000 | – | – | – | – |
| NC1Cc2ccccc2CC1=O (configuration not stated) | – | > 1000 | 130 | – | – | – | inactive | 60 |
| N[C@H]1CCc2ccccc2C[C@H]1O (relative stereo) | – | – | > 1000 | > 1000 | – | – | – | – |
| NC1CCc2ccccc2C/C1=N/O (configuration not stated) | 110 | > 1000 | 15 | > 1000 | – | – | – | – |
